Screening data (PubChem)
Compounds with a hit are over-represented: about 1.3% of the library has one in this group of screens.
CRFBP-R2 agonist: agonists of human CRF-binding protein/CRF-R2 receptor complex; HEK293 CRF-R2/CRF-BP, calcium dye fluorescence (FLIPR); percent of saturating CRF peptide response; activation, % at 13.2 µM; hit rate 0.46% among 350,000; AID 588473;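 active = activation of at least 50%, plus an integration ratio under a set limit after plate pattern correction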;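 note: plate controls were neutral control wells without compound for no effect and CRF at EC100 for full effect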
Tn6 DDE FP: disrupts Tn6 cyclic peptide binding to fibrin D-Dimer-E complex; Fibrin DD(E) TRITC-Tn6 fluorescence polarization displacement; hit rate 0.21% among 370,000; inhibition, % at 8.3 µM; P02675; AID 720509;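 active = inhibition above a per-campaign cutoff: mean of compounds within control limits plus 3 SD, cut at about 15% in these data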;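 note: 0% = median of all compound wells on the plate and 100% = blocking peptide control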
Target sequence (P02675 whole entry, looked up): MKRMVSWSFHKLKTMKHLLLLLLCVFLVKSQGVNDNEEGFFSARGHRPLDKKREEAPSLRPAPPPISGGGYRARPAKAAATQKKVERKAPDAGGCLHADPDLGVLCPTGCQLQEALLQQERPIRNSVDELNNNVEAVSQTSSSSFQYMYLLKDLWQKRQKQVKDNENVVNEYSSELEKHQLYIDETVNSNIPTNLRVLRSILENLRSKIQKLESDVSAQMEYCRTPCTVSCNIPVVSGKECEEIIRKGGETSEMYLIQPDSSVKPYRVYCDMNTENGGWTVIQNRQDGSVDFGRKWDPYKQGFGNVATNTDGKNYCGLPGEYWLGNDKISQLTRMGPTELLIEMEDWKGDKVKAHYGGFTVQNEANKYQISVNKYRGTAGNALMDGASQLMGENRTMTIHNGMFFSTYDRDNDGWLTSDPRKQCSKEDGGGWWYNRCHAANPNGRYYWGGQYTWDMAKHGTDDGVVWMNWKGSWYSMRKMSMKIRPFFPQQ
CRFR2-BP antag: CRF-BP/CRF-R2 complex antagonism | HEK293 CRF-R2/CRF-BP, CRF-induced calcium fluorescence | inhibition, % at 11.8 µM | AID 588475 | hit rate 0.59% among 350,000;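 active = inhibition of the ligand-induced calcium signal above about 50% at the single tested concentration, limit read from the data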
Tn7 DDE FP: disrupts Tn7 cyclic peptide binding to fibrin D-Dimer-E complex | P02675 | FP displacement of FITC-Tn7 peptide from fibrin DD(E); 0% = median of compound wells per plate | AID 720508 | inhibition, % at 8.3 µM | hit rate 0.13% among 370,000;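 active = inhibition above the mean of compounds falling within the control limits plus 3 SD of them, cut at about 14% in these data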;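 note: 0% = plate median of compound wells and 100% = 10 µM Aha-Tn7 peptide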
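System: human fibrin DD(E); quantity: Fibrin-DD(E) at 2 µM final; also added: fluorescent Tn7 probe at 0.1 µM; compound dosing: single nominal test concentration of 8.3 µM per compound; schedule: 10 min preincubation, 3 h with tracer, room temperature; detection: fluorescence polarization of the labelled Tn7 tracer; repeats: one replicate per compound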
Numbers without * were called inactive; · = not tested or not shown.

SMILES | CRFBP-R2 agonist | Tn6 DDE FP | CRFR2-BP antag | Tn7 DDE FP
CC[C@@H](C)[C@@H]1CN([C@@H](C)CN2CCC[C@H]2CN2C(N)=NC[C@H]2CC(C)C)C(=N)N1CCc1ccc(Cl)c(Cl)c1 | -1 | 9 | 17 | 6
CCC(=O)NCCn1c(C)cc2ccccc21 | 5 | · | 6 | ·
COCC(=O)Nc1ncc(S(=O)(=O)c2ccc([N+](=O)[O-])cc2)s1 | -1 | -3 | 10 | 0
CCN1C(=O)CC2CCCC1C2 (stereo not given) | 1 | 0 | 75* | -1
COc1cc2oc3ccccc3c2cc1N(CC(=O)N1CCCCC1)S(=O)(=O)c1ccc(C)cc1 | 89* | 4 | -60 | -4
Cc1c(O)c(CN2CCCCC2)cc2c1oc(=O)c1ccccc12 | 7 | -2 | 59* | -3
COc1ccc(OC)c(-c2cc(C(=O)O)c3cc4ccccc4cc3n2)c1 | 3 | 9 | 50* | 7
O=C1/C(=C/c2ccc(O)c(O)c2)Oc2cc(O)ccc21 | 24 | -11 | -51 | -1
CC(=O)c1cccc(NC(=S)NC(=O)Cc2ccc(Cl)cc2)c1 | 63* | 3 | -87 | -9
CC(C(=O)Nc1cccnc1)c1ccc([N+](=O)[O-])cc1 (stereo not given) | 1 | 6 | 12 | 0
Nc1ccccc1Sc1ccc(C(=O)c2ccccc2C(=O)O)cc1[N+](=O)[O-] | 0 | 7 | -7 | -6
C[N+]1=C(N)N[C@@]2(C=C3CCCCC3n3c(=O)n(-c4ccccc4)c(=O)n32)C1 (stereo not given in full) | · | 0 | · | -13
O=C1/C(=C\c2cccc([N+](=O)[O-])c2O)SC(=S)N1Cc1ccccc1 | 5 | -1 | 77* | -6
CCCCn1c(SCc2c(C)noc2C)nc2cc(S(N)(=O)=O)ccc21 | 0 | 0 | 54* | -5
COC(=O)c1ccccc1NC(=S)NC(=O)COc1ccccc1 | -4 | 1 | -8 | 3
COc1ccc(N2CCN(C(=O)CCS(=O)(=O)c3ccc4c(c3)NC(=O)CO4)CC2)cc1 | -2 | 1 | 56* | -1
O=C(Oc1ccc(N(Cc2cccs2)C2=NS(=O)(=O)c3ccccc32)cc1)c1ccccc1 | 19 | -1 | -22 | -3
O=C(CCn1nnc2ccccc21)N1CCN(c2ccccc2)CC1 | 1 | -14 | 95* | 3
O=C1C=CC(=O)N1c1ccccc1N1C(=O)C=CC1=O | 4 | -10 | 97* | 2
O=C1CSC(c2ccccc2F)N1c1cc(Cl)ccc1O (stereo not given) | -1 | -3 | 53* | 2
CC(C)NC(=O)N[C@@H]1C[C@@H]2O[C@H](CO)CC[C@@H]2O[C@@H]1CCc1ccc(-c2ccccc2F)cc1 | · | -4 | · | 2
CCCCNC(=O)CCn1nc(-c2ccccc2)ccc1=O | 0 | 4 | 2 | 10
COC(=O)[C@]12C[C@H](CC(=O)NCCC(C)C)C(=O)N(Cc3ccc(Cl)cc3Cl)C1=C[C@H](C(C)(C)C)O[C@@H]2C | · | 4 | · | 6
CCN1CCc2c(sc(NC(=O)Nc3ccc(Cl)c(Cl)c3)c2C(N)=O)C1 | 239* | -10 | -276 | -4
Cc1onc(C(=O)N2CCN(C(c3ccc(F)cc3)c3ccc(F)cc3)CC2)c1[N+](=O)[O-] | · | 1 | · | 1
SMILES | CRFBP-R2 agonist | Tn6 DDE FP | CRFR2-BP antag | Tn7 DDE FP
CC(C1CC1)N(Cc1ccccc1)C(=O)NC(=O)c1cccc(F)c1 (stereo not given) | -1 | 0 | 2 | -1
Cc1ccc(NC(=S)NCc2ccccn2)cc1 | 1 | -5 | 74* | -3
CCOC(=O)c1c(C)[nH]c(C)c1C(=O)COC(=O)/C=C/c1ccc(Cl)cc1 | -2 | 0 | 129* | -4
COc1ccc(CC(=O)NCc2ccc3c(c2)cc(C)n3C)cc1 | -1 | -3 | -21 | 4
O=C(NNC(=S)NC(=O)c1ccccc1)c1cccc([N+](=O)[O-])c1 | 49 | 6 | 12 | 6
COc1cc(NC(=O)[C@H](C)NC(=O)N2CCn3c2nc2ccccc23)cc(OC)c1 | 0 | 5 | 86* | 2
O=C(NNC1=C(C(=O)C(F)(F)F)CCC1)c1cccc(Cl)c1 | 13 | -10 | 55* | 0
O=C(COc1cccc2c1CCN(Cc1ccc(Br)cc1)C2=O)NCc1ccco1 | -1 | 2 | 64* | 8
Cc1ccc(C(=O)NNC(=O)Cc2nc3nc(C)cc(C)n3n2)cc1 | -2 | -8 | -1 | 2
